Consider 27 molecules from the M2OR odorant receptor database.

Molecules are shown by their SMILES.

Conditions in all cases: stereoisomer not certain
One experiment deals with T1, UniProt E9PZ66.
T1 sequence (whole entry): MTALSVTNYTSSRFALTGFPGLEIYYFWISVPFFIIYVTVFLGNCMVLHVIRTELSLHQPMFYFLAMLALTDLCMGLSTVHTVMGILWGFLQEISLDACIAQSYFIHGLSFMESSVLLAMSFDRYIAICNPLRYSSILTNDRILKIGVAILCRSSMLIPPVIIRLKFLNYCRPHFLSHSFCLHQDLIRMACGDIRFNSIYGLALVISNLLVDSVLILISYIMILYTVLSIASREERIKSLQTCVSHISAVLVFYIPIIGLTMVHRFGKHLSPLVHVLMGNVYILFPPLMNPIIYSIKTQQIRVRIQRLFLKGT
The procedure, abridged:
(§1)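 Whether a receptor–molecule pair is responsive (active) rests on the original authors' judgment that its measured signal was statistically different from baseline. Pairs without that judgment are non-responsive (inactive). Sources used varied assay methods, commonly transient luciferase assays in mammalian cell lines.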

For another experiment, the target named is T2, UniProt E9Q4X7.
T2 sequence (whole entry): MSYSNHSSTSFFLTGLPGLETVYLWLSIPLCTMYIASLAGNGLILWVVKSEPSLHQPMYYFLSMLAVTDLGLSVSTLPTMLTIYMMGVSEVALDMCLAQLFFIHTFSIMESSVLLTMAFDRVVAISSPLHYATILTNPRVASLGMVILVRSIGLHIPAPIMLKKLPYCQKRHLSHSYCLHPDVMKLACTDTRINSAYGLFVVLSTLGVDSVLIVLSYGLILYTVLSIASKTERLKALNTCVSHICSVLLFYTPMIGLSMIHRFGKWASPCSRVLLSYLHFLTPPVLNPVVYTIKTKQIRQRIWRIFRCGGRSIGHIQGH
The procedure, abridged: as §1

The target of the next experiment is T3, UniProt E9Q546.
T3 sequence (whole entry): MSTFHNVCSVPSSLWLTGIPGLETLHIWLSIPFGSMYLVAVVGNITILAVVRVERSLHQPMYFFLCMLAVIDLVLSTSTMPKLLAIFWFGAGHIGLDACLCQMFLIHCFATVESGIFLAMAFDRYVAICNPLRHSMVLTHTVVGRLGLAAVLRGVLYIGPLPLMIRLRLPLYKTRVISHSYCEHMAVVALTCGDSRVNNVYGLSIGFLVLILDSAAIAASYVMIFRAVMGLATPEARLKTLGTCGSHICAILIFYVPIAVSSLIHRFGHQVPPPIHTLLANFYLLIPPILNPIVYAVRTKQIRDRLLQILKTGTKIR
The procedure, abridged:
as §1

A further experiment has as its target T4, UniProt E9Q6Z7.
T4 sequence (whole entry): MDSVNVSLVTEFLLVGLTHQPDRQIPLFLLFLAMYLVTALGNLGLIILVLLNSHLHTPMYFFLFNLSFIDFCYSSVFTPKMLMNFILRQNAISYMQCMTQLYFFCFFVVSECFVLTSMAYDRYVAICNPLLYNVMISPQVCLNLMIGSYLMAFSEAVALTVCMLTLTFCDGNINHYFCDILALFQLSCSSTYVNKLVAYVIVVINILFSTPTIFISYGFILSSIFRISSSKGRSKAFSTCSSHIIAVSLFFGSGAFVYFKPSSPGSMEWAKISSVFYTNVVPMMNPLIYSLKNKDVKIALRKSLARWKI
In outline:
as §1

In a further experiment the target is T5, UniProt E9PXN3.
T5 sequence (whole entry): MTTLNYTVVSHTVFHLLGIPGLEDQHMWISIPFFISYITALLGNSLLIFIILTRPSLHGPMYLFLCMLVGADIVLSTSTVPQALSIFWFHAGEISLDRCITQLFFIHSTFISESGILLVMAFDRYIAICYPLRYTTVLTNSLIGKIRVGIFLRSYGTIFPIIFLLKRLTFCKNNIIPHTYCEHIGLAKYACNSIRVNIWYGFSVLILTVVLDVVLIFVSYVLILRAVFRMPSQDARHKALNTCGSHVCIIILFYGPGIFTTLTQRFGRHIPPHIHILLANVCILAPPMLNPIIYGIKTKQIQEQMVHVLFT
In outline:
as §1

Another experiment concerns the target T6, UniProt K7N609.
T6 sequence (whole entry): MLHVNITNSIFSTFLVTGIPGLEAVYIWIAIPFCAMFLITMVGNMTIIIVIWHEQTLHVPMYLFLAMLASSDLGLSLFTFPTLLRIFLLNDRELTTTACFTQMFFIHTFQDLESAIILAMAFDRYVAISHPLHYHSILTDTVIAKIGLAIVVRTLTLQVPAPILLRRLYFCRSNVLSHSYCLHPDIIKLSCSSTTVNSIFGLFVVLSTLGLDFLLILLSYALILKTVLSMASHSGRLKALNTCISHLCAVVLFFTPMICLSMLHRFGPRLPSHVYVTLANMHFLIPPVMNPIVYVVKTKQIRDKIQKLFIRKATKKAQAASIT
In outline: as §1
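Further: active if original authors judged signal statistically different from baseline.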

Take `CCCC=O`: the “odorant receptor agonist call” value with UniProt E9PZ66, with UniProt E9Q4X7, with UniProt E9Q546 and with UniProt E9Q6Z7 was “inactive” throughout.
Take `O=C(O)CCCCCCCCC(=O)O`: the “odorant receptor agonist call” value with UniProt E9PZ66, with UniProt E9Q4X7, with UniProt E9Q546 and with UniProt E9Q6Z7 was “inactive” each time.
Take `CCCCCCCCCCCC(=O)O`: the “odorant receptor agonist call” value with UniProt E9PXN3 is “active”.
Regarding `CCCCCCCCCCCO`, the “odorant receptor agonist call” value with UniProt E9PXN3, in the experiment with UniProt E9PZ66, with UniProt E9Q4X7, in the experiment with UniProt E9Q546 and in the experiment with UniProt E9Q6Z7 was “inactive” in each case.
As for `CCCCOC(=O)CCC`, the “odorant receptor agonist call” value in the experiment with UniProt E9PXN3 was “inactive”.
Consider `CC(=O)C1(C)CC2=C(CCCC2(C)C)CC1C` (stereo not given), for which the “odorant receptor agonist call” value in the experiment with UniProt E9PZ66, with UniProt E9Q4X7, with UniProt E9Q546 and with UniProt E9Q6Z7 was “inactive” each time.
Take `O=C(O)CCCCCBr`: the “odorant receptor agonist call” value with UniProt E9PXN3, in the experiment with UniProt E9PZ66, in the experiment with UniProt E9Q4X7, with UniProt E9Q546 and in the experiment with UniProt E9Q6Z7 was “inactive” in each case.
On to `CCc1ccccc1O`, for which the “odorant receptor agonist call” value in the experiment with UniProt E9PZ66, in the experiment with UniProt E9Q4X7, with UniProt E9Q546 and with UniProt E9Q6Z7 was “inactive” throughout.
`CC=C(C)C=O`: the “odorant receptor agonist call” value in the experiment with UniProt E9PZ66, in the experiment with UniProt E9Q4X7, with UniProt E9Q546 and in the experiment with UniProt E9Q6Z7 was “inactive” throughout.
In the case of `CCCCC(=O)O`, the “odorant receptor agonist call” value with UniProt E9PXN3, in the experiment with UniProt E9Q4X7, with UniProt E9Q546, with UniProt E9Q6Z7 and with UniProt K7N609 was “inactive” throughout. Besides, in the experiment with UniProt E9PZ66, the “odorant receptor agonist call” value is “active”.
For `C=C(C)C1CCC2(C)OC2C1` (stereo not given), the “odorant receptor agonist call” value with UniProt E9PZ66, with UniProt E9Q4X7, with UniProt E9Q546 and with UniProt E9Q6Z7 was “inactive” in each case.
Consider `CCCCCCC(=O)OCCCC`, for which the “odorant receptor agonist call” value with UniProt E9PZ66, with UniProt E9Q4X7, with UniProt E9Q546 and with UniProt E9Q6Z7 was “inactive” in each case.
Take `CCCC(C)=O`: the “odorant receptor agonist call” value with UniProt E9PXN3, with UniProt E9Q546 and in the experiment with UniProt K7N609 was “inactive” throughout.
With `CC(=O)OCCc1ccccc1`, the “odorant receptor agonist call” value with UniProt E9PZ66, with UniProt E9Q4X7, with UniProt E9Q546 and with UniProt E9Q6Z7 was “inactive” in each case.
In the case of `C=C(C)C1CCC(C)C(O)C1` (stereo not given), the “odorant receptor agonist call” value in the experiment with UniProt E9PZ66, with UniProt E9Q4X7, with UniProt E9Q546 and in the experiment with UniProt E9Q6Z7 was “inactive” in each case.
As for `CCCCCCCO`, the “odorant receptor agonist call” value with UniProt E9PXN3, with UniProt E9PZ66, with UniProt E9Q4X7, with UniProt E9Q546, with UniProt E9Q6Z7 and with UniProt K7N609 was “inactive” each time.
`CCCCC=O`: the “odorant receptor agonist call” value with UniProt E9PXN3, with UniProt E9PZ66, with UniProt E9Q4X7, in the experiment with UniProt E9Q546 and with UniProt E9Q6Z7 was “inactive” throughout.
Take `CCCCCCO`: the “odorant receptor agonist call” value in the experiment with UniProt E9PXN3, in the experiment with UniProt E9PZ66, in the experiment with UniProt E9Q4X7, with UniProt E9Q546, with UniProt E9Q6Z7 and with UniProt K7N609 was “inactive” in each case.
Regarding `C=CC(C)=CCC=C(C)CCC=C(C)C`, the “odorant receptor agonist call” value with UniProt E9PZ66, in the experiment with UniProt E9Q4X7, in the experiment with UniProt E9Q546 and in the experiment with UniProt E9Q6Z7 was “inactive” each time.
Turning to `CC(C)CCN`, the “odorant receptor agonist call” value in the experiment with UniProt E9PZ66, with UniProt E9Q4X7, in the experiment with UniProt E9Q546 and in the experiment with UniProt E9Q6Z7 was “inactive” throughout.
Turning to `CSSSC`, the “odorant receptor agonist call” value with UniProt E9PZ66, with UniProt E9Q4X7, with UniProt E9Q546 and with UniProt E9Q6Z7 was “inactive” throughout.
With `O=C([O-])CCCCCCCC(=O)[O-].[H+].[H+]`, the “odorant receptor agonist call” value with UniProt E9PXN3, with UniProt E9PZ66, in the experiment with UniProt E9Q4X7, with UniProt E9Q546 and in the experiment with UniProt E9Q6Z7 was “inactive” throughout.
With `CCCCCCCCO`, the “odorant receptor agonist call” value in the experiment with UniProt E9PXN3, in the experiment with UniProt E9PZ66, with UniProt E9Q4X7, with UniProt E9Q546, with UniProt E9Q6Z7 and with UniProt K7N609 was “inactive” each time.
Take `CCOC(=O)CC(C)C`: the “odorant receptor agonist call” value with UniProt E9PZ66, with UniProt E9Q4X7, in the experiment with UniProt E9Q546 and with UniProt E9Q6Z7 was “inactive” in each case.
Take `CCCCCCCCCO`: the “odorant receptor agonist call” value with UniProt E9PXN3, with UniProt E9PZ66, with UniProt E9Q4X7, in the experiment with UniProt E9Q546, with UniProt E9Q6Z7 and with UniProt K7N609 was “inactive” in each case.
Turning to `O=C([O-])CCCCCCC(=O)[O-].[H+].[H+]`, the “odorant receptor agonist call” value in the experiment with UniProt E9PZ66, in the experiment with UniProt E9Q4X7, with UniProt E9Q546 and with UniProt E9Q6Z7 was “inactive” throughout.
Take `CCCCCCC(C)O` (stereo not given): the “odorant receptor agonist call” value in the experiment with UniProt E9PZ66, in the experiment with UniProt E9Q4X7 and with UniProt E9Q546 was “inactive” in each case. For the same molecule, the “odorant receptor agonist call” value with UniProt E9Q6Z7 is “active”.
